Reference: ChEMBL document CHEMBL2406990, “Guanidine alkaloids from Plumbago zeylanica” (J Nat Prod, 2013)

Columns and labels:
PANC-1 = assay: Cytotoxicity against human PANC1 cells after 72 hrs by SRB assay; format: functional, cell-based; conditions: PANC-1, 72 h
Outline: (§1)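 Cells seeded and left 24 h, then exposed to serial dilutions of compound (top concentration 100 μM). Incubation 72 h at 37 °C in humidified 5% CO2. Fixed with 10% trichloroacetic acid (4 °C, 1 h), water-washed, dried, stained 15 min with 0.4% SRB in 1% acetic acid. Unbound dye removed with 1% acetic acid, bound dye taken up in 10 mM Tris base, A510 read. Triplicate, IC50.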

MDA-MB-231 = assay: Cytotoxicity against human MDA-MB-231 cells after 72 hrs by SRB assay; format: functional, cell-based; conditions: MDA-MB-231, 72 h; outline: as §1

Row | SMILES | IC50 (PANC-1) [µM] | IC50 (MDA-MB-231) [µM]
1 | CC(C)=C[C@@H]1C[C@@H](C(=O)O)[C@@H]2CN(CC(O)CCO[C@H]3OC[C@@H](O)[C@H](O)[C@H]3O)C(=N)N12 (stereo partly drawn) | > 10 | > 10
2 | CC1=C[C@@H](C[C@@H](C(=O)O)[C@@H]2CN(CC(O)CCO[C@H]3OC[C@@H](O)[C@H](O)[C@H]3O)C(=N)N2)OC1=O (stereo partly drawn) | > 10 | > 10
3 | CC(C)(O)CCC[C@@H](C(=O)O)[C@@H]1CNC(=N)N1 | > 10 | > 10
4 | CC(C)=CCC[C@@H](C(=O)O)[C@@H]1CNC(=N)N1 | > 10 | > 10
5 | C/C(=C\CC[C@@H](C(=O)O)[C@@H]1CNC(=N)N1)CO | > 10 | > 10
6 | CC(C)=C[C@@H]1C[C@@H](C(=O)O)[C@@H]2CNC(=N)N12 | > 10 | > 10
7 | CC1=C[C@@H](C[C@@H](C(=O)O)[C@@H]2CNC(=N)N2)OC1=O | > 10 | > 10
8 | CC(C)=CCC[C@@H](C(=O)O)[C@@H]1CN(CC(O)CCO)C(=N)N1 (stereo partly drawn) | > 10 | > 10
9 | C/C(=C\CC[C@@H](C(=O)O)[C@@H]1CN(CC(O)CCO)C(=N)N1)CO (stereo partly drawn) | > 10 | > 10
10 | CC(C)=C[C@@H]1C[C@@H](C(=O)O)[C@@H]2CN(CC(O)CCO)C(=N)N12 (stereo partly drawn) | > 10 | > 10
11 | CC1=C[C@@H](C[C@@H](C(=O)O)[C@@H]2CN(CC(O)CCO)C(=N)N2)OC1=O (stereo partly drawn) | > 10 | > 10
12 | CC(C)=CCC[C@@H](C(=O)O)[C@@H]1CN(CC(O)CCO[C@H]2OC[C@@H](O)[C@H](O)[C@H]2O)C(=N)N1 (stereo partly drawn) | > 10 | > 10
13 | C/C(=C\CC[C@@H](C(=O)O)[C@@H]1CN(CC(O)CCO[C@H]2OC[C@@H](O)[C@H](O)[C@H]2O)C(=N)N1)CO (stereo partly drawn) | > 10 | > 10
14 | CC(=O)O[C@H]1C(=O)[C@@]2(C)[C@H]([C@H](OC(=O)c3ccccc3)[C@]3(O)C[C@H](OC(=O)[C@H](O)[C@@H](NC(=O)c4ccccc4)c4ccccc4)C(C)=C1C3(C)C)[C@]1(OC(C)=O)CO[C@@H]1C[C@@H]2O [PACLITAXEL] | < 1 | < 1
